eIF4E 4G PPI – eIF4E/eIF4G interaction inhibition in translation initiation | AID 782 | 0.37% of 220,000 active | inhibition, % at 21.7 µM | TR-FRET eIF4E-eIF4GI(517-606) binding, 2 h | P63073+Q04637;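 active means inhibition above about 30%, limit read from the data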;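 further: 0% = full FRET control wells and 100% = background wells lacking eIF4GI fragment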
Runt-SMMHC FRET – inhibitors of human RUNX1 Runt domain binding to CBFb-SMMHC; Q01196+Q13951; Cerulean-Runt/Venus-CBFb-SMMHC FRET ratio 530/480, 1 h; inhibition, % at 20 µM; 0.74% of 220,000 active; AID 1434;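 active means mean inhibition across duplicate retests at 20 µM reaching about 50%, limit read from the data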;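 further: 0% = DMSO wells and 100% = wells with excess untagged CBFb-SMMHC; inhibitors lower the FRET ratio by blocking Runt binding to CBFb-SMMHC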
RanGTP-Imp inh – inhibitors of RanGTP-importin-beta interaction, primary screen, biochemical, FRET, CFP-Ran, YFP-importin-beta, homogeneous; cell-free CFP-Ran/YFP-importin-beta FRET ratio; inhibition, % (test concentration not listed); 1.1% of 300,000 active; AID 2216;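 active means more than half of the replicate wells show a fall in the fluorescence ratio signal beyond about 16%, limit read from the data, passing the limit was not always enough; inconclusive means exactly half of the replicate wells pass the set limit; inactive means fewer than half of replicates pass the limit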;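 further: 0% = DMSO wells and 100% = Ran loaded with GDP instead of GTP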
PERK inh – human PERK inhibition, primary cell-based screen; Q9NZJ5; CHO PERK-DD fusion, SEAP luminescence translation reporter; inhibition, % at 5.6 µM; 0.17% of 220,000 active;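 active means inhibition above the mean inhibition of all tested compounds plus 3 SD, set separately per screening campaign, cut at about 2.9% in these data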;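 further: PERK kinase domain activated by AP20187 dimerizer at 100 nM; 0% = DMSO with dimerizer and 100% = rapamycin at 8.4 µM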
Target sequence (Q9NZJ5 whole entry, looked up, the tested form may be a part): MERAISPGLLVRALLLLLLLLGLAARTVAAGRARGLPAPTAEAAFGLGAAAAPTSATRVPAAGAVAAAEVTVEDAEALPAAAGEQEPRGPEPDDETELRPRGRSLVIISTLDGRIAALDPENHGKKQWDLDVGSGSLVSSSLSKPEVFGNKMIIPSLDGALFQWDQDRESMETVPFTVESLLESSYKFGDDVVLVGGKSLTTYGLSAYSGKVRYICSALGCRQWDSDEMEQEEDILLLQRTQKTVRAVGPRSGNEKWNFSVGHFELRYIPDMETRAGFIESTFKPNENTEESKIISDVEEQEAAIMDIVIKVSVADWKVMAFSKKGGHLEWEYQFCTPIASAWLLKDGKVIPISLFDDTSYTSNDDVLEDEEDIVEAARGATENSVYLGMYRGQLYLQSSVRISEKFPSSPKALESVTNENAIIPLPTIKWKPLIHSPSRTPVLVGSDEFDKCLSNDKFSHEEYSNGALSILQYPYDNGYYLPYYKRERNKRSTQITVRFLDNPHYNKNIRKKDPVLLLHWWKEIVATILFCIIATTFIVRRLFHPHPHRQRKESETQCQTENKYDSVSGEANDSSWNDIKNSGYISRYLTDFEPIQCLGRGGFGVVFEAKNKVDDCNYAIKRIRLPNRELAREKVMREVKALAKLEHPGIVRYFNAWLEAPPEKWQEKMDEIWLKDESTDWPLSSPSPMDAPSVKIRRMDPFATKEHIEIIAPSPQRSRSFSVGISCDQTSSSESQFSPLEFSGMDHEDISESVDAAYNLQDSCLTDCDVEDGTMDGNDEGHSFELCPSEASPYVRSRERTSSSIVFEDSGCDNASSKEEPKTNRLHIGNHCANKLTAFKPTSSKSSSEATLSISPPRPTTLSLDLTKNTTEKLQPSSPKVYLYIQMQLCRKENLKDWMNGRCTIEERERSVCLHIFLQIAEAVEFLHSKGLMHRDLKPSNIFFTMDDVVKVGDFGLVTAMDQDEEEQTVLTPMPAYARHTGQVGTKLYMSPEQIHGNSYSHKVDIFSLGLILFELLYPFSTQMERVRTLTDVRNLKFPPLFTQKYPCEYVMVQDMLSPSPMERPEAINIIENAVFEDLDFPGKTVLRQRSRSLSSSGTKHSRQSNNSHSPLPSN
Runt-CBFb FRET – inhibitors of human RUNX1 Runt domain binding to CBFb; Q01196+Q13951; Cerulean-Runt/Venus-CBFb FRET ratio 530/480, 1 h; inhibition, % at 20 µM; 0.46% of 220,000 active;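 active means inhibition over about 50% at 20 µM in the single-dose screen, limit read from the data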;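 further: 0% = DMSO wells and 100% = excess unlabeled CBFb competitor control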
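Assay system: Cerulean-tagged RUNX1 Runt domain (FRET donor) fusion protein / Amount: 100 nM each of Venus-CBFb and Cerulean-Runt domain / Medium: Tris buffer pH 7.5 with salts and BSA / Also added: Venus-CBFb 100 nM / Schedule: 1 h complex formation plus 1 h compound treatment, room temperature / Signal: FRET fluorescence / Read-out: loss of energy transfer signal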
Hck-Nef inh – human Hck-Nef kinase inhibition | P08631 | Recombinant Hck-YEEI plus Nef, Z-Lyte FRET kinase assay | inhibition, % at 20 µM | 0.68% of 220,000 active | AID 463187;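 active means Hck-Nef kinase inhibition above about 50%, limit read from the data; inactive means inhibition below that limit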;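 further: 0% = DMSO with Hck plus Nef and 100% = Hck alone without Nef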
* = called active by the depositor; u = inconclusive; x = no result shown; + = active, no number; [ ] = another dose, or the depositor's remark. In the library only some 2.2% were active in any assay of this set; here they are far more common.

SMILES	eIF4E 4G PPI	Runt-SMMHC FRET	RanGTP-Imp inh	PERK inh	Runt-CBFb FRET	Hck-Nef inh
COc1ccc(CCn2c(=N)c(C(=O)NCCN3CCOCC3)cc3c(=O)n4cccc(C)c4nc32)cc1OC	x	x	11	x	x	x
O=c1[nH]c(C2CCN(S(=O)(=O)c3ccccc3F)CC2)nc2c1nnn2Cc1ccc2c(c1)OCCO2	x	x	12	x	x	x
Cc1cccc(/N=C/c2sc3ccccc3c2O)n1	3	-1	33*	1	-1	5
COc1ccc(/C=C/c2c(-c3ccc(OC)cc3)oc3cccnc23)cc1	x	x	-8	x	x	x
CCn1nnc(NC(=O)COc2ccc([N+](=O)[O-])cc2)n1	3	-5	6	3.0*	1	14
Cc1c(Cl)cccc1Nc1ncccc1C(=O)OCC(O)CO (stereo not drawn)	0	-4	19*	1	2	17
CCN(CC)CCSc1nc(O)c(C(C)C)c(=O)[nH]1	-1	-2	0	-1	0	-1
COc1ccccc1CNS(=O)(=O)c1c(C)nc2scc(C)n2c1=O	x	x	0	x	x	x
Cc1ccc2sc(NC(=O)CSc3nc(C)cc(C)c3C#N)nc2c1	-16	56*	8	0	12	1
CCNc1nc(SCC(N)=O)nc2sc3c(c12)CCN(C)C3	x	x	48*	x	x	x
CCOC(=O)C1=CN(C)C=C(C(=O)OCC)C1c1ccsc1	7	99*	53*	1	122*	47
COc1ccc(OC(=O)c2cc3cc(Cl)ccc3oc2=O)cc1	x	x	4	x	x	x
Cc1ccc([N+](=O)[O-])cc1N=Nc1c(C)[nH]n(C(N)=S)c1=O	x	x	2	x	x	x
C=CCn1c(=N)c(C(=O)NCCCOC)cc2c(=O)n3cccc(C)c3nc21	-7	61*	+	-1	18	200*
CCc1cccc(C)c1NC(=O)COC(=O)c1c2c(nc3ccccc13)/C(=C\c1cccs1)CCC2	10	-24	4	0	-11	5
CC1C2=C(CC(C)(C)CC2=O)NC2=C1C(=O)CC(C)(C)C2	0	86*	136*	1	21	39
CCC(C)NC(=O)c1c(N)n(/N=C/c2ccccn2)c2nc3ccccc3nc12 (stereo not drawn)	5	-1	u	1	1	9
CCn1nc(NC(=O)c2cccnc2)c2cc3cccc(C)c3nc21	-8	-22	-18	0	11	6
COc1ccc(NC(=O)CS(=O)(=O)c2cn(CC(=O)N3CCOCC3)c3ccccc23)cc1OC	x	x	-3	x	x	x
O=c1cc(N2CCc3ccccc3C2)[nH]c(=O)n1Cc1ccc(F)cc1	-5	16	80*	-1	2	0
CCOC(=O)c1sc(Nc2nc3cc4c(cc3s2)OCO4)cc1C	-2	-9	13	1	-6	6
CCOC(=O)CSc1nnc(CSc2nc(C)cc(C)n2)n1Cc1ccco1	136*[fluorescence artefact?]	9	3	0	14	0
COc1ccc2c(c1)c(C(=O)CN1CCN(C(=O)c3ccco3)CC1)c(C)n2C	9	-38	19*	0	-3	2
O=C1N/C(=N/Nc2ccccc2)S/C1=C\c1ccccc1	-1	-6	-1	1	2	3
CC(=O)c1cc(CN2CCC(C(=O)Nc3ccc(-n4nc(C)cc4C)cc3)CC2)cs1	x	x	-1	x	x	x
SMILES	eIF4E 4G PPI	Runt-SMMHC FRET	RanGTP-Imp inh	PERK inh	Runt-CBFb FRET	Hck-Nef inh
CCc1c(O)nc(SCC(=O)Nc2ccccc2C)n(-c2ccc(C)cc2)c1=O	x	x	2	x	x	x
CCN(CC)c1ccc(NC(=O)CCCOc2cccc(C)c2)cc1	34*	14	2	1	1	22
COc1cccc(CNC(=O)c2cnc(-c3ccccn3)nc2C(F)(F)F)c1	-6	6	30*	0	0	-3
CCOc1ccc(-n2c(-c3ccco3)n[nH]c2=S)cc1	34*[fluorescence artefact?]	46	3	2	8	0
COc1ccc(C(=O)/C=C/Nc2ccc(S(=O)(=O)Nc3nc(C)cc(C)n3)cc2)c(OC)c1	0	81*	0	1	38	44
C/C(N)=C(/C#N)C(=O)COC(=O)[C@@H](NC(=O)c1ccccc1Cl)C(C)C	-1	2	3	0	0	16
O=C(CCN1C(=O)C2C3C=CC(C3)C2C1=O)NCCc1ccccc1Cl (stereo not drawn)	1	-1	-3	1	-6	0
O=C1/C(=C\c2ccccn2)SC(=S)N1c1ccc(S(=O)(=O)Nc2nccs2)cc1	0	-4	11	-1	18	28

Screening results from PubChem BioAssay.
